Activity calls are given as the source filed them. The calls are words filed in the database; no cut-off is given here.
How the values were obtained:
Chemerin-like receptor 1 [1] = target: T1, Chemerin-like receptor 1 (Homo sapiens, UniProt Q99788); experiment: Agonist activity at chemR23 expressed in human CAL1 cells assessed as increase in intracellular calcium ion concentration; format: functional, cell-based
T1 sequence (Q99788 whole entry): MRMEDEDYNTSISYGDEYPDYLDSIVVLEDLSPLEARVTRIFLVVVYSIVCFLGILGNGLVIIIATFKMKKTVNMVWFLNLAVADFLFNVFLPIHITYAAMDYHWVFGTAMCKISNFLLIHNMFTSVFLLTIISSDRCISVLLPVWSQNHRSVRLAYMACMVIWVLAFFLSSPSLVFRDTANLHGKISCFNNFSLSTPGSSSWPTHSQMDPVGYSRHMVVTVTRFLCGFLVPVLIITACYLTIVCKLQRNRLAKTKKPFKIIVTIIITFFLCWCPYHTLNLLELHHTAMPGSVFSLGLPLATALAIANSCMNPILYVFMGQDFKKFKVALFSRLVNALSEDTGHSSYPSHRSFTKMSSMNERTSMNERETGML

[2] = target: C-X-C chemokine receptor type 4 (Homo sapiens, UniProt P61073); experiment: Inhibition of CXCR4 expressed in human CAL1 cells assessed as reduction in SDF1alpha-induced intracellular calcium ion concentration preincubated for 45 mins followed by SDF1alpha addition; format: functional, cell-based
Procedure, shortened: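 CAL-1 cells (1 × 10⁴/well) loaded with Calcium-3 in RPMI1640, 10 mM HEPES, amaranth 0.75 mg/mL final. Compounds at final 0–10 µM for 45 min at 37 °C, then human SDF-1α (final 5 × 10^-3 µM, in buffer with 1% BSA); intracellular Ca²⁺ read by kinetic fluorescence.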

Chemerin-like receptor 1 [3] = target: T1, Chemerin-like receptor 1; experiment: Inhibition of chemR23 in human CAL1 cells assessed as reduction in chemerin-induced intracellular calcium ion concentration preincubated for 45 mins followed by chemerin addition; format: functional, cell-based
Procedure, shortened: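 CAL-1 cells, native human ChemR23, 1 × 10⁴/well in RPMI 1640 with 10 mM HEPES, Calcium-3 dye, amaranth 0.75 mg/mL final. Compounds at final 0–10 µM for 45 min at 37 °C, then human chemerin (final 50 ng/mL, 1% BSA buffer); intracellular Ca²⁺ read by kinetic fluorescence; mean of four measurements.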

Chemerin-like receptor 1 [4] = target: T2, Chemerin-like receptor 1 (Mus musculus, UniProt P97468); experiment: Inhibition of chemR23 expressed in mouse BA/F3 cells assessed as reduction in chemerin-induced intracellular calcium ion concentration preincubated for 45 mins followed by chemerin addition; format: functional, cell-based
T2 sequence (P97468 whole entry): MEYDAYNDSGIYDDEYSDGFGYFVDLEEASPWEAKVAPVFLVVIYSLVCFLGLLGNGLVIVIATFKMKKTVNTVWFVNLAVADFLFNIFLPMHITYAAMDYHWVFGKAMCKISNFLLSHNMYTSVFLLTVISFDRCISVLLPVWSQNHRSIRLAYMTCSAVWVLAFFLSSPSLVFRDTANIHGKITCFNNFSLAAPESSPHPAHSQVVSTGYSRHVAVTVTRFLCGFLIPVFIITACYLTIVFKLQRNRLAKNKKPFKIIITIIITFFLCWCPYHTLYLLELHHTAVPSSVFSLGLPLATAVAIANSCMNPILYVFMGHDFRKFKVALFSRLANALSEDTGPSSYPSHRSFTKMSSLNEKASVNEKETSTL
Procedure, shortened: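 Ba/F3 cells stably expressing mouse ChemR23, 1 × 10⁴/well, loaded with Calcium-3 in RPMI1640, 10 mM HEPES, amaranth 0.75 mg/mL final. Compounds at final 0–10 µM for 45 min at 37 °C, then mouse chemerin (final 2 ng/mL, 1% BSA buffer); intracellular Ca²⁺ read by kinetic fluorescence.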

[5] = target: T3, Chemerin-like receptor 1 (Homo sapiens) (UniProt Q99788); experiment: Induction of chemR23 internalization in human CAL1 cells at 3 uM incubated for 30 mins at 37 degC by flow cytometric analysis; format: cell-based
T3 sequence (whole entry): T1 sequence (Q99788 whole entry)
Procedure, shortened: (§1)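 CAL-1 cells in RPMI1640 with 10 mM HEPES, 4.5 × 10⁵ cells per tube, exposed to compounds at 37 °C or 4 °C for 30 min; chemerin 50 ng/mL as reference ligand. Washed with PBS containing 2% FBS, stained with anti-ChemR23 antibody; surface ChemR23 measured by flow cytometry, single determination (N = 1).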

[6] = target: T3, Chemerin-like receptor 1 (Homo sapiens); experiment: Induction of chemR23 internalization in human CAL1 cells at 3 uM incubated for 30 mins at 4 degC by flow cytometric analysis; format: cell-based; procedure, shortened: as §1
[7] = target: T3, Chemerin-like receptor 1 (Homo sapiens); experiment: Induction of chemR23 internalization in human CAL1 cells at 10 uM incubated for 30 mins at 37 degC by flow cytometric analysis; format: cell-based; procedure, shortened: as §1
[8] = target: T3, Chemerin-like receptor 1 (Homo sapiens); experiment: Induction of chemR23 internalization in human CAL1 cells at 10 uM incubated for 30 mins at 4 degC by flow cytometric analysis; format: cell-based; procedure, shortened: as §1

C-X-C chemokine receptor type 4, sequence (P61073 whole entry): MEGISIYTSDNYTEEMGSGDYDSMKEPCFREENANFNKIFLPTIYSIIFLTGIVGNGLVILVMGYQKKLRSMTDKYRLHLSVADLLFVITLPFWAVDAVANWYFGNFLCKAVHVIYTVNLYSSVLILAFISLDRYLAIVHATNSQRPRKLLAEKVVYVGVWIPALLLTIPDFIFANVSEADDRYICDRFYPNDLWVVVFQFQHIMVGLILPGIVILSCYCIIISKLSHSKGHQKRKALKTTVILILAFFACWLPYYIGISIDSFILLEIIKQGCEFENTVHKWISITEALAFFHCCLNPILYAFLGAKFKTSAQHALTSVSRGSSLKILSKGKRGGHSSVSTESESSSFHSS

Compound | EC50 (Chemerin-like receptor 1 [1]) [µM] | IC50 [2] [µM] | IC50 (Chemerin-like receptor 1 [3]) [µM] | IC50 (Chemerin-like receptor 1 [4]) [µM] | Activity [5] | Activity [6] | Activity [7] | Activity [8]
c1ccc(CN(Cc2ccc(-c3ccccc3-c3nnn[nH]3)cc2)c2nc3ccccc3o2)nc1 | > 10 | > 10 | 2.8 | – | – | – | – | –
CCCCN(c1nc2cc(NC(N)=O)ccc2o1)[C@H](C)c1ccc(-c2ccccc2-c2nnn[nH]2)cc1 | – | > 10 | 0.037 | 0.43 | – | – | – | –
CCCCN(c1nc2cc(NC(=O)NC)ccc2o1)[C@H](C)c1ccc(-c2ccccc2-c2nnn[nH]2)cc1 | – | > 10 | 0.034 | 0.94 | – | – | – | –
CCCCN(c1nc2ccccc2o1)C(C)c1ccc(-c2ccccc2-c2nnn[nH]2)cc1 (racemic) | 2.7 | 8.8 | 0.25 | – | – | – | – | –
CCCCN(c1nc2ccccc2o1)[C@H](C)c1ccc(-c2ccccc2-c2nnn[nH]2)cc1 | 1.2 | 8.7 | 0.11 | 0.15 | Active | inactive | – | –
CCCCN(c1nc2ccccc2o1)C(CC)c1ccc(-c2ccccc2-c2nnn[nH]2)cc1 (configuration not stated) | 4.5 | 8.8 | 0.94 | – | – | – | – | –
c1ccc(-c2nnn[nH]2)c(-c2ccc(CN(CC3CCCC3)c3nc4ccccc4o3)cc2)c1 | 8.3 | 3.5 | 2.2 | – | – | – | – | –
c1cncc(CN(Cc2ccc(-c3ccccc3-c3nnn[nH]3)cc2)c2nc3ccccc3o2)c1 | > 10 | > 10 | > 10 | – | – | – | – | –
CCCCN(c1nc2ccccc2o1)[C@@H](C)c1ccc(-c2ccccc2-c2nnn[nH]2)cc1 | > 10 | 9.9 | 7.6 | – | Active | inactive | – | –
c1ccc(CN(Cc2ccc(-c3ccccc3-c3nnn[nH]3)cc2)c2nc3ccccc3o2)cc1 | > 10 | 9.6 | > 10 | – | – | – | – | –
CCCCN(c1nc2cc(N(C)C(N)=O)ccc2o1)[C@H](C)c1ccc(-c2ccccc2-c2nnn[nH]2)cc1 | – | – | > 30 | > 10 | – | – | – | –
CCCCN(c1nc2cc(CNC(=O)NC)ccc2o1)[C@H](C)c1ccc(-c2ccccc2-c2nnn[nH]2)cc1 | 1.3 | > 10 | 0.048 | 13 | – | – | – | –
CCCCN(c1nc2cc(NC(=O)N(C)C)ccc2o1)[C@H](C)c1ccc(-c2ccccc2-c2nnn[nH]2)cc1 | – | > 10 | 0.032 | 0.51 | – | – | – | –
CCCCN(c1nc2ccccc2o1)C(C)(C)c1ccc(-c2ccccc2-c2nnn[nH]2)cc1 | > 10 | > 10 | 8.4 | – | – | – | – | –
CCCCN(c1nc2cc(NC(C)=O)ccc2o1)[C@H](C)c1ccc(-c2ccccc2-c2nnn[nH]2)cc1 | 1.5 | > 10 | 0.44 | 2.1 | – | – | – | –
c1ccc(-c2nnn[nH]2)c(-c2ccc(CN(Cc3ccncc3)c3nc4ccccc4o3)cc2)c1 | > 10 | > 10 | > 10 | – | – | – | – | –
CCCCN(c1nc2ccccc2o1)C(c1ccc(-c2ccccc2-c2nnn[nH]2)cc1)C1CC1 (configuration not stated) | > 3 | > 3 | > 3 | – | – | – | – | –

Results, then the compound that gave them:

EC50 (Chemerin-like receptor 1 [1]) [µM] | IC50 [2] [µM] | IC50 (Chemerin-like receptor 1 [3]) [µM] | IC50 (Chemerin-like receptor 1 [4]) [µM] | Activity [5] | Activity [6] | Activity [7] | Activity [8] | Compound
> 10 | > 10 | 3.4 | – | – | – | – | – | COCCN(Cc1ccc(-c2ccccc2-c2nnn[nH]2)cc1)c1nc2ccccc2o1
> 10 | > 10 | 2.4 | – | – | – | – | – | CCCCN(Cc1ccc(-c2ccccc2-c2nnn[nH]2)cc1)c1nc2cc(CC(=O)OC)ccc2o1
> 10 | 5.5 | 3.3 | – | – | – | – | – | CCCCN(Cc1ccc(-c2ccccc2-c2nnn[nH]2)cc1)c1nc2cc(Cl)c(C)cc2o1
> 10 | 2.9 | 1.2 | – | – | – | – | – | CCCCN(Cc1ccc(-c2ccccc2-c2nnn[nH]2)cc1)c1nc2cc(Cl)cc(Cl)c2o1
2.3 | > 10 | 0.12 | > 10 | – | – | – | – | CCCCN(c1nc2cc(CC(=O)NC)ccc2o1)[C@H](C)c1ccc(-c2ccccc2-c2nnn[nH]2)cc1
5.2 | 9.7 | 3.3 | – | – | – | Active | inactive | CCCCN(Cc1ccc(-c2ccccc2-c2nnn[nH]2)cc1)c1nc2ccccc2o1
> 10 | > 10 | 4.3 | – | – | – | – | – | CCCCN(Cc1ccc(-c2ccccc2-c2nnn[nH]2)cc1)c1nc2cc(C(=O)OC)ccc2o1
3.9 | > 10 | 1 | – | – | – | – | – | CCCCN(Cc1ccc(-c2ccccc2-c2nnn[nH]2)cc1)c1nc2cc(CC(=O)NC)ccc2o1
> 10 | 3.9 | 2.5 | – | – | – | – | – | CCCCN(Cc1ccc(-c2ccccc2-c2nnn[nH]2)cc1)c1nc2cc(Cl)cc(C)c2o1
0.28 | > 10 | 0.038 | 0.15 | – | – | – | – | CCCCN(c1nc2cc(C(=O)NC)ccc2o1)[C@H](C)c1ccc(-c2ccccc2-c2nnn[nH]2)cc1
3.9 | 8.6 | 2.5 | – | – | – | – | – | CCCCN(Cc1ccc(-c2ccccc2-c2nnn[nH]2)cc1)c1nc2cc(C)ccc2o1
6.6 | 5.6 | 3.3 | – | – | – | – | – | CCCCCN(Cc1ccc(-c2ccccc2-c2nnn[nH]2)cc1)c1nc2ccccc2o1

From ChEMBL document CHEMBL4364337, “The discovery and optimization of a series of 2-aminobenzoxazole derivatives as ChemR23 inhibitors” (Bioorg Med Chem, 2019)
